SENP8 block-1 = human SENP8 protease inhibitors, primary screen, biochemical, fluorescence, Nedd8 protein substrate, uHTS; recombinant SENP8; AID 602440, 2012; 360,000 tested, 0.64% active; inhibition, % at 20 µM; Sentrin-specific protease 8 (Homo sapiens), Q96LD8; in the data active = inhibition mostly above about 40%, no sharp cut-off; inactive = mostly below about 27%
Target sequence (Q96LD8 whole entry, looked up): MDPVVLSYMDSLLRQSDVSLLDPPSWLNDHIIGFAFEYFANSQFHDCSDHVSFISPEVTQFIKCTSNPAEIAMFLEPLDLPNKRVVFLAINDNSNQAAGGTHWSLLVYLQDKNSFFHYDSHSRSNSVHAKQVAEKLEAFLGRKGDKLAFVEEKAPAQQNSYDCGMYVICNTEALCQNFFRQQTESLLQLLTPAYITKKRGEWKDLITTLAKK
SENP7 block = SENP7 protease inhibitors, primary screen, biochemical, luminescence, uHTS; recombinant SENP7, Z-RLRGG-aminoluciferin luminescence, 40 min; Sentrin-specific protease 7 (Homo sapiens), Q9BQF6; inhibition, % at 5 µM; 330,000 tested, 1.5% active;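 active = inhibition above about 50% at the single test dose, limit read from the data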
SENP6 inh = SENP6 protease inhibitors, primary screen, biochemical, luminescence, uHTS. Sentrin-specific protease 6 (Homo sapiens), Q9GZR1. Recombinant SENP6 catalytic domain, aminoluciferin luminescence. inhibition, % at 10 µM. 330,000 tested, 1.8% active. AID 2599, 2010;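 active = inhibition above about 50% at the single tested dose, limit read from the data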
SENP1 FRET inh = human SENP1 catalytic domain inhibitors, primary screen, biochemical, FRET, uHTS; Sentrin-specific protease 1 (Homo sapiens), Q9P0U3; recombinant SENP1 catalytic domain, CyPet-SUMO1-YPet FRET cleavage; inhibition, % at 10 µM; 360,000 tested, 0.21% active; AID 624204, 2012;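 active = inhibition at least 30% at 10 µM, raw YFP signal under a set limit, fluorescence ratio 0.5 to 1.5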
Target sequence (Q9P0U3 419-644 limits assumed): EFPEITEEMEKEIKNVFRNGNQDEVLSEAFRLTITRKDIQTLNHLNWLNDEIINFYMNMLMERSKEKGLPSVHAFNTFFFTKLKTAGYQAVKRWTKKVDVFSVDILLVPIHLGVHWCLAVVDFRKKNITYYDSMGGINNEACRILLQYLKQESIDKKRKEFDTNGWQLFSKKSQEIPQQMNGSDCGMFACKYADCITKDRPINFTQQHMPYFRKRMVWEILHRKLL
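Material: hSENP1 catalytic domain, recombinant; medium: Tris pH 8 with BME, BSA, NP40 and catalase; compound: single concentration of 10 µM compound, 0.5% DMSO final; technique: FRET read of cyan and yellow fluorescence; timing: 50 min enzyme reaction, room temperature, light-protected; reagent: SFCypet-SUMO1-SFYpet substrate at 25 nM; control set: no-enzyme low, enzyme-DMSO high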
SENP8 block-2 = SENP8 protease inhibitors, primary screen, biochemical, luminescence; Sentrin-specific protease 8 (Homo sapiens), Q96LD8; purified SENP8, Z-RLRGG-aminoluciferin cleavage; inhibition, % at 10 µM; 330,000 tested, 1.2% active; AID 2540, 2010; in the data active = inhibition above about 50%
SENP8 confirm = SENP8 protease inhibitors, retest, confirmation, biochemical, luminescence, single concentration; shares compounds with SENP7 block; Recombinant SENP8, Z-RLRGG-aminoluciferin luminescence, 60 min; inhibition, % at 12.5 µM; 6,200 tested, 40% active;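 active = mean inhibition across replicates above about 50%, limit read from the data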
SENP6 confirm = SENP6 protease inhibitors, confirmation, biochemical, luminescence, single concentration; recombinant SENP6, Z-RLRGG-aminoluciferin luminescence; inhibition, % at 12.5 µM; 6,200 tested, 58% active; AID 488915, 2010; shares compounds with SENP7 block
SENP7 conf = SENP7 protease inhibitors, retest, confirmation, biochemical, luminescence, single concentration; inhibition, % at 12.5 µM; 6,200 tested, 69% active; AID 488917, 2010; shares compounds with SENP7 block; recombinant SENP7, Z-RLRGG-aminoluciferin luminescence, 40 min
Casp3 SENP sel = caspase-3 protease inhibitors, confirmation, selectivity assay for SENP inhibitor project, biochemical, single concentration | shares compounds with SENP7 block | purified caspase-3, Z-DEVD-aminoluciferin luminescence, 60 min | inhibition, % at 12.5 µM | 6,200 tested, 60% active | AID 488918, 2010;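 active = mean inhibition above about 50%, limit read from the data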
Target sequence (P42574 28-227 limits assumed): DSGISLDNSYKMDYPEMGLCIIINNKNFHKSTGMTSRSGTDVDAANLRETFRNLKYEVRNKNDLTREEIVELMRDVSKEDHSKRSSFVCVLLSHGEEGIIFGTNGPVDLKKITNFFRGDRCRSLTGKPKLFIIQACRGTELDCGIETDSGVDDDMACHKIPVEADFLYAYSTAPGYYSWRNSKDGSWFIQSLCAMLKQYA
Luc interf = interferes with luciferase luminescence in SENP counter-screen. shares compounds with SENP7 block. Pre-incubated SENP8/Z-RLRGG-aminoluciferin, luciferase luminescence interference. inhibition, % at 12.5 µM. 6,200 tested, 39% active;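 active = mean inhibition above about 50% when retested at one dose, limit read from the data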
Large screens that a line does not name were inactive (follow-up assays come after a bar, where shown). The list is not random: actives were taken first. Their share in the collection is about 2.5%.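 Rule for the calls, unless noted: active = mean inhibition above about 50% in the one-dose retest (limit read from the data); inactive = the rest.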

COc1ccc(/C=N/Nc2ccccn2)c(OC)c1OC	none
CC1CCCC(NC(=O)COC(=O)c2ccc([N+](=O)[O-])s2)C1C (stereo not drawn)	SENP6 inh 65, SENP8 block-2 63 | SENP8 confirm inactive | SENP6 confirm 51 | SENP7 conf inactive | Casp3 SENP sel inactive | Luc interf inactive
CCc1ccc(Nc2nnc(SCC(=O)Nc3ccc(C(=O)O)cc3)s2)cc1	SENP7 block 52.9, SENP8 block-2 52.4 | SENP8 confirm inactive | SENP6 confirm 51.1 | SENP7 conf inactive | Casp3 SENP sel 60.4 | Luc interf inactive
Brc1ccc(-c2cnc(-c3cccs3)o2)cc1	SENP7 block 62, SENP6 inh 69 | SENP8 confirm 56 | SENP6 confirm 67 | SENP7 conf 86 | Casp3 SENP sel inactive | Luc interf inactive
Cc1ccc(/C=C2/SC(=O)NC2=S)o1	none
O=c1c(C=NCc2cccnc2)c(C(F)(F)F)[nH]n1-c1nc2ccccc2s1	SENP7 block 99, SENP6 inh 97, SENP8 block-2 97 | SENP8 confirm 100 | SENP6 confirm 101 | SENP7 conf 103 | Casp3 SENP sel 99 | Luc interf 99
O=C(CSCc1cc(=O)n2nc(C3CC3)sc2n1)Nc1ccccc1Cl	none
CC1(C(=O)NS(=O)(=O)c2ccccc2)CCN1C(=O)CC1CCCC1 (stereo not drawn)	none (no result: SENP7 block, SENP6 inh, SENP8 block-2)
O=C(Nc1nc2ccc(F)cc2s1)c1ccccn1	SENP7 block 99.5, SENP6 inh 95.1, SENP8 block-2 95.1 (no result: SENP8 block-1, SENP1 FRET inh) | SENP8 confirm 92.4 | SENP6 confirm 98.3 | SENP7 conf 101.8 | Casp3 SENP sel 96.4 | Luc interf inactive
Cc1cccc(-n2c(SCC(=O)NCC3CCCO3)nc3ccccc3c2=O)c1C (stereo not drawn)	none
COn1c(-c2ccc(Cl)cc2)nc2ccc(Cl)cc21	none
COc1cc(O)cc2cc3c(c(O)c12)C(=O)CC(C)(O)O3 (stereo not drawn)	SENP6 inh 58 | SENP8 confirm inactive | SENP6 confirm inactive | SENP7 conf inactive | Casp3 SENP sel inactive | Luc interf inactive
CC1(C)OC(=O)NC1c1ccccc1 (stereo not drawn)	none (no result: SENP7 block, SENP6 inh, SENP8 block-2)
Cn1sc(NC(=O)c2ccccc2Cl)nc1=O	none
O=[N+]([O-])c1ccc2c(c1)nnn2-c1ccccc1	none
Cc1ccc(/C(N)=N/OC(=O)c2ccc(F)cc2)cc1	SENP7 block 61 | SENP8 confirm inactive | SENP6 confirm inactive | SENP7 conf 69 | Casp3 SENP sel 62 | Luc interf inactive
Cc1cc(C)c(NC(=O)CSc2nnc(-c3ccncc3)n2Cc2ccco2)c(C)c1	SENP7 block 69.9 | SENP8 confirm inactive | SENP6 confirm inactive | SENP7 conf inactive | Casp3 SENP sel inactive | Luc interf inactive
O=C(Oc1ccc2ccccc2c1Br)N1CCCCCC1	SENP7 block 82, SENP6 inh 90, SENP8 block-2 78 | SENP8 confirm 87 | SENP6 confirm 91 | SENP7 conf 96 | Casp3 SENP sel 72 | Luc interf inactive
O=c1[nH]c(=O)c2cc([N+](=O)[O-])cc([N+](=O)[O-])c2[nH]1	none
Cc1cccc(NC(=O)/C=C/c2cccs2)n1	SENP7 block 72, SENP6 inh 67 | SENP8 confirm 56 | SENP6 confirm 55 | SENP7 conf 84 | Casp3 SENP sel 77 | Luc interf 66
COC(=O)CSc1nc2ccccc2o1	none
C#CCOCCOCCOCCNc1nc(N2CCN(C(=O)[C@H](CC(N)=O)n3cc([C@@H](N)C(C)C)nn3)CC2)nc(N2CCN(C(=O)[C@H](CC(N)=O)n3cc([C@@H](N)C(C)C)nn3)CC2)n1	none
Cn1c(=O)c2c(O)c(Cc3ccccc3)c(=O)[nH]c2n(C)c1=O	SENP6 inh 61.5 | SENP8 confirm inactive | SENP6 confirm inactive | SENP7 conf 65.8 | Casp3 SENP sel 63.9 | Luc interf inactive
O=C(O)CCCNC(=O)c1nn(Cc2ccccc2)c(=O)c2ccccc12	none
Cc1ccccc1OCc1nc2ccccc2[nH]1	SENP7 block 86, SENP6 inh 80, SENP8 block-2 68 | SENP8 confirm 72 | SENP6 confirm 72 | SENP7 conf 92 | Casp3 SENP sel 86 | Luc interf 62
CC(=O)Nc1cccc(OCC(=O)Nc2ccccc2)c1	none
COc1ccc(OC)c(CN2C(=O)c3ccccc3C2c2nnnn2-c2ccc3c(c2)OCCO3)c1 (stereo not drawn)	none (no result: SENP7 block, SENP6 inh, SENP8 block-2)
CC(=O)c1c(CC(=O)O)[nH]n(-c2nc3ccccc3s2)c1=O	SENP7 block 88, SENP6 inh 84, SENP8 block-2 87 | SENP8 confirm 86 | SENP6 confirm 83 | SENP7 conf 97 | Casp3 SENP sel 95 | Luc interf 83
COc1ccc(NCc2nc3ccccc3n2C)cc1	SENP6 inh 68 | SENP8 confirm 65 | SENP6 confirm 64 | SENP7 conf 85 | Casp3 SENP sel 87 | Luc interf 70
COc1cc(OC)c2c(c1)O/C(=C\c1ccccc1)C2=O	SENP7 block 54, SENP6 inh 68, SENP8 block-2 57 | SENP8 confirm 72 | SENP6 confirm 68 | SENP7 conf 83 | Casp3 SENP sel inactive | Luc interf 72
Cc1ccccc1C(=O)N1CCN(c2ccc(NC(=O)c3ccc4c(c3)OCCO4)cc2)CC1	none
COc1ccc(OC)c(CCNC(=O)c2ccc3c(c2)N(Cc2ccc(F)cc2)CCS3)c1	none
Cc1cccc2cc(-c3nc4ccc(C(=O)O)cc4[nH]3)c(=O)oc12	SENP7 block 86, SENP6 inh 88, SENP8 block-2 86 | SENP8 confirm 94 | SENP6 confirm 94 | SENP7 conf 100 | Casp3 SENP sel 98 | Luc interf 56
Cc1[nH]n(-c2ccc([N+](=O)[O-])cc2)c(=O)c1C=NCCN1CCN(C(=O)c2cccc(F)c2)CC1	SENP7 block 88, SENP6 inh 90, SENP8 block-2 67 | SENP8 confirm inactive | SENP6 confirm inactive | SENP7 conf inactive | Casp3 SENP sel inactive | Luc interf 57

High-throughput results: PubChem, Sanford-Burnham Center for Chemical Genomics
